Screening results (PubChem)
SIAE primary = human SIAE inhibitors, primary screen, biochemical, fluorescence polarization, FP-Rh probe, 1536-well HTS. Sialate O-acetylesterase (Homo sapiens), Q9HAT2. 0.69% of 370,000 active. SIAE FP-Rh probe binding. AID 1053197, 2014. inhibition, % at 9.66 µM;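 active = inhibition above a cutoff: mean of compounds within the control limits plus 3 SD of those, cut at about 17% in these data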;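 also: 0% = plate median of compound wells and 100% = probe without SIAE protein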
TCR-CD3 inh = inhibitors of human TCR-CD3 interaction, primary screen, biochemical, fluorescence, TAMRA-labeled TCR probe; inhibition, % at 9.4 µM; AID 651800, 2012; 0.37% of 360,000 active; in the data active = inhibition above about 19%;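 also: recombinant mutant TCR 2C K166C tagged with TAMRA read by polarization; 0% = receptor in buffer alone and 100% = receptor with positive control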
HTRA1 inh = HTRA1 serine protease inhibitors, primary screen, biochemical, fluorescence polarization, HTS; Q92743; inhibition, % at 5.96 µM; 0.5% of 340,000 active; recombinant HTRA1, FP-rhodamine activity-based probe; in the data active = inhibition above about 36%;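 also: 0% = enzyme with DMSO and 100% = wells lacking enzyme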
rCAG RNA binder = binders of r(CAG) RNA repeats, primary screen, biochemical, fluorescence. r(CAG) RNA repeat, TO-PRO-1 dye displacement fluorescence. inhibition, % at 3 µM. 1.3% of 370,000 active. AID 651821, 2012;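 active = inhibition above the plate cutoff, the mean of all test compounds on that plate plus 3 SD, cut at about 35% in these data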;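 also: 0% = DMSO alone and 100% = 100 µM mitoxantrone as full dye displacement; higher means more dye released from RNA so lower well fluorescence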
mABHD4 FP = ABHD4 inhibitors, primary screen, biochemical, fluorescence polarization, mouse | purified mABHD4, FP-Rh probe fluorescence polarization | inhibition, % at 8.92 µM | 0.54% of 370,000 active;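 active = inhibition exceeding the mean over every tested compound plus 3 SD, cut at about 30% in these data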;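 also: 0% = plate median of compound wells and 100% = S159A mutant with DMSO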
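Assay system: Wild-type mouse ABHD4 protein | Medium: HEPES pH 7.0 buffer, 150 mM NaCl, 0.01% Pluronic F-127 | Incubation: Enzyme–compound pre-incubation 45 min, then probe 60 min, both 25 °C | Technique: Fluorescence polarization with parallel and perpendicular emission, 525/598 nm | Evaluation: % inhibition of FP-Rh probe binding versus controls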
PRMT1 inh = PRMT1 methyltransferase inhibitors, primary screen, biochemical, fluorescence polarization. recombinant PRMT1, activity-based probe fluorescence polarization. inhibition, % at 2.79 µM. Protein arginine N-methyltransferase 1 (Homo sapiens), Q99873. AID 652257, 2013. 1.3% of 370,000 active;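 active = inhibition above about 21% made by adding two undisclosed values, limit read from the data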
Target sequence (Q99873 whole entry, looked up): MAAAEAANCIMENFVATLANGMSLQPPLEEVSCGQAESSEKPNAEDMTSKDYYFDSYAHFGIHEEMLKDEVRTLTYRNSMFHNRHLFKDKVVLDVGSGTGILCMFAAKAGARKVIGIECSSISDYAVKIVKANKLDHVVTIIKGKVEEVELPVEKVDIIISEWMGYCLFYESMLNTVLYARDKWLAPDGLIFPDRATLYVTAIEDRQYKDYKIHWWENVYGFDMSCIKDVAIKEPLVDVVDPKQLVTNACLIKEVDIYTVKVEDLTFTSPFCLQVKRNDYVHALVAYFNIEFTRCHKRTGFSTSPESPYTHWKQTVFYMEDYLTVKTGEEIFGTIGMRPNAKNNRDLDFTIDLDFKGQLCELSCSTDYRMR
PRMT1 confirm = PRMT1 methyltransferase inhibitors, confirmation, biochemical, fluorescence polarization, triplicate; shares compounds with PRMT1 inh; recombinant His-PRMT1, activity-based probe fluorescence polarization; inhibition, % at 2.79 µM; 42% of 3,300 active; AID 687036, 2013;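 active = mean inhibition across replicates above the hit cutoff derived for the earlier primary screen, cut at about 22% in these data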
An asterisk follows results filed as active; . = no result given. Sampled rows, rich in hits. Any-hit rate of the full collection: about 3.5%.

SMILES	SIAE primary	TCR-CD3 inh	HTRA1 inh	rCAG RNA binder	mABHD4 FP	PRMT1 inh	PRMT1 confirm
O=C(O)c1cn(-c2ccc(F)cc2)c(=O)c2ccccc12	0	3	0	-1	2	-2	.
CC(=O)OCC1=C(C(=O)O)N2C(=O)[C@@H](NC(=O)Cc3ccccc3)[C@H]2SC1	-4	5	6	8	4	27*	11
CCOC(=O)[C@]12CCCCC/C=C\1N(Cc1ccc(OC)cc1)C(=O)[C@H]2CC(=O)NCCCOC	-1	.	.	-2	-1	1	.
CCOC(=O)c1c(N2C(=O)C3C4C=CC(O4)C3C2=O)sc2c1CCCC2 (stereo unspecified)	-4	-3	-12	6	10	82*	56*
[C-]#[N+][C@H](O[C@@H]1O[C@H](CO)[C@@H](O)[C@H](O)[C@H]1O)c1ccccc1	-2	-9	-3	1	1	1	.
N#C/C(=N\Nc1ccc(S(=O)(=O)N2CCCCC2)cc1)C(N)=S	7	7	-3	27	8	-2	.
COc1ccc(C2SCCN2C(=S)Nc2cccc(Cl)c2)cc1 (stereo unspecified)	-19	-7	-16	9	-9	80*	2
Cc1ccc(-n2c(SCC(=O)Nc3ccccc3-c3ccccc3)nnc2-c2cnccn2)cc1	-2	.	.	6	-7	11	.
OCCn1c(CSc2nnc(-c3ccco3)n2-c2ccccc2)nc2ccc(Cl)cc21	1	-1	-8	10	-16	39*	34*
COc1cccc(NC(=O)Nc2nc3ncccn3c2-c2ccc(F)c(F)c2)c1	4	.	.	3	-4	-2	.
CC(=O)Nc1ccc(SCCN2CC[C@@H](C(C)(C)C)CCC2=O)cc1	2	3	1	-2	0	41*	43*
COc1cc(C(=O)NC2CCCCN(Cc3ccc(Cl)cc3)C2=O)cc(OC)c1OC (stereo unspecified)	7	.	.	4	2	2	.
CC(=O)c1sc2nsc(SCCN3CCOCC3)c2c1N	-2	-5	.	-3	6	67*	10
O=C(N/N=C/C=C/c1ccco1)c1cccnc1	7	8	12	16	13	39*	10
Cc1sc2nc(SCC(=O)Nc3cccc(S(N)(=O)=O)c3)[nH]c(=O)c2c1C	9	1	-2	20	0	27*	1
CN(C)CCCN(C(=O)CCOc1ccccc1)c1nc2c(F)cccc2s1	-1	4	1	0	4	31*	4
FC(F)(F)c1ccccc1Cc1c(-c2ccco2)nc2ccc(Cl)cn12	-9	0	.	18	6	35*	16
O=C(CN1CC[n+]2c(-c3cccs3)csc21)c1ccc(Br)cc1	4	6	-3	7	9	25*	42*
CCOC(=O)C1CSC2(CCC(c3ccccc3)CC2)N1 (stereo unspecified)	-1	-4	-3	1	-3	48*	28*
COc1ccc(C(=O)N/N=C/c2ccc(OC)c(COc3ccc(F)cc3)c2)cc1	-1	7	-46	0	-34	-2	.
Cc1cc(C)cc(C(=O)OCCN(C)C2CN(Cc3cn(Cc4ccc([N+](=O)[O-])cc4)nn3)S(=O)(=O)C2)c1 (stereo unspecified)	-5	.	.	3	-5	-2	.
CCOC(=O)[C@@]12CCC3=C1N(CCC3)C(=O)[C@H](CC(=O)NCCCOC)C2	2	.	.	1	-11	6	.
Cc1oc2c(CN3CCCC3)c(O)ccc2c(=O)c1-c1ccc(Br)cc1	-3	-2	-5	0	7	0	.
CN1c2ccsc2C(O)=C(C(=S)Nc2ccc(F)c(Cl)c2)S1(=O)=O	-3	-4	-12	67*	-17	30*	21
O=C1C2C3C=CC(CNS(=O)(=O)c4ccccc4)(O3)C2C(=O)N1c1ccc(Cl)cc1 (stereo unspecified)	2	-3	3	-1	1	80*	69*
COc1ccc(C(=O)Nc2ccccc2C(=O)O)cc1Cl	-16	-5	-5	7	-2	2	.
